# UBC13 inh: human UBC13 polyubiquitination inhibition; P61088; UBC13 polyubiquitin chain formation, TR-FRET; inhibition, % at 20 µM; hit rate 0.47% among 330,000; AID 485273; in the data active = inhibition above about 45%, passing the limit was not always enough; inconclusive = no clear call, values can overlap the other calls
# Target sequence (P61088 whole entry, looked up): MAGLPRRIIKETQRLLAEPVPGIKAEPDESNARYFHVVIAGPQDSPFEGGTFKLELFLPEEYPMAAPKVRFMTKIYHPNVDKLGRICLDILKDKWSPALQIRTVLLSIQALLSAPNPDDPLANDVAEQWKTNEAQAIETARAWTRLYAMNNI
# SENP8 block-1: inhibitors of human SENP8 protease | Q96LD8 | recombinant SENP8, Nedd8 substrate fluorescence | inhibition, % at 20 µM | hit rate 0.64% among 360,000; in the data active = inhibition mostly above about 40%, no sharp cut-off; inactive = mostly below about 27%
# Apaf-1 inh: human Apaf-1 inhibition. O14727. reconstituted apoptosome caspase-3 activity, DEVD-Rh110 fluorescence. inhibition, % at 20 µM. hit rate 0.71% among 330,000; active = inhibition of at least 40% at 20 µM;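 also: plate controls were DMSO wells for no effect and DEVD-CHO caspase inhibitor wells for full effect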
#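 detection = Rh110 fluorescence intensity | test system = biochemical Apaf-1 apoptosome reconstitution | also added = cytochrome c and DEVD-Rh110 substrate | schedule = 30 min plus 50 min, RT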
# SENP7 inh: blocks the human protease SENP7; AID 434973; hit rate 1.5% among 330,000; Q9BQF6; recombinant SENP7, Z-RLRGG-aminoluciferin luminescence, 40 min; inhibition, % at 5 µM;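 active = inhibition above about 50% at the single test dose, limit read from the data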;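 also: plate controls were DMSO with enzyme for no effect and no enzyme buffer wells for full effect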
# Target sequence (Q9BQF6 706-1050 limits assumed): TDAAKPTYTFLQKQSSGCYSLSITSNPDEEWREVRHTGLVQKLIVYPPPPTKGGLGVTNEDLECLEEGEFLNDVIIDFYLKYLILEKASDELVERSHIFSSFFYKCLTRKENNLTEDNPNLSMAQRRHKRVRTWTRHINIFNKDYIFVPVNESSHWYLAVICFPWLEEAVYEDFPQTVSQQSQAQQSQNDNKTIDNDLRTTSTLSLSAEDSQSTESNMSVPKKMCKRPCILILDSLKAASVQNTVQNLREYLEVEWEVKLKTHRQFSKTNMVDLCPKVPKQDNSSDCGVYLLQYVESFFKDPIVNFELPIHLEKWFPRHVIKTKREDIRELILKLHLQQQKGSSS
# SENP8 block-2: inhibitors of human SENP8 protease; purified SENP8, Z-RLRGG-aminoluciferin cleavage, luminescence; Q96LD8; hit rate 1.2% among 330,000; inhibition, % at 10 µM; in the data active = inhibition above about 50%
# SENP6 block: inhibitors of human SENP6 protease; Recombinant SENP6 catalytic domain, aminoluciferin luminescence; hit rate 1.8% among 330,000; AID 2599; Q9GZR1; inhibition, % at 10 µM;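 active = inhibition above about 50% at the single tested dose, limit read from the data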;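 also: plate controls were DMSO wells with enzyme for no effect and DMSO wells lacking enzyme for full effect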
# Apaf-1 inh conf2: Apaf-1 inhibition, single-dose confirmed; AID 504614; reconstituted apoptosome, caspase-3 DEVD-Rh110 fluorescence; shares compounds with Apaf-1 inh; hit rate 25% among 1,800; inhibition, % at 20 µM;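 active = mean inhibition of at least 40% at 20 µM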;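 also: plate controls were DMSO wells for no effect and DEVD-CHO caspase inhibitor control wells for full effect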
# Rh110 interf inh: counter-screen for Apaf-1 inhibitors: fluorescence interference | shares compounds with Apaf-1 inh | Rh110 fluorescence interference, quenched caspase reaction | activation (fluorescence interference), % at 20 µM | 1,800 tested, under 10 active | AID 504615;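 active = signal rise of 40% or more at 20 µM, treated as a fluorescence artifact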
# Fluor interf inh: shows fluorescence interference in the Apaf-1 inhibitor assay format; AID 588538; 460 tested, under 10 active; shares compounds with Apaf-1 inh; IC50, µM; fluorescence interference counterscreen, Apaf-1 assay format; call rule not given here
# Numbers without * were called inactive; i = inactive; ? = inconclusive; nt = not tested or not shown. The list is not random: actives were taken first. Their share in the collection is about 3.1%.
SMILES,UBC13 inh,SENP8 block-1,Apaf-1 inh,SENP7 inh,SENP8 block-2,SENP6 block,Apaf-1 inh conf2,Rh110 interf inh,others
N#Cc1c(N(CCO)CCO)nc(N)c2c(N)nc3c(c12)CC(=O)N3Cc1cccs1,-1,-284,73*,32,11,30,42*,12,Fluor interf inh=>100
Cc1ccc(OCC(=O)O)c(-n2nc3ccccc3n2)c1,1,-365,7,-5,-14,-29,nt,nt,
COc1ccc(CN(CCCn2cnc3c(OC)ncnc32)CCCn2cnc3c(OC)ncnc32)cc1,nt,0,nt,nt,nt,nt,nt,nt,
CN1c2ccccc2C(C)(C)C12C=Nc1c(cc(N3CCOCC3)c3ccccc13)O2 (stereo not drawn),-16,-276,69*,20,-6,24,19,3,
Cc1cccc(C)c1NC(=O)CSc1nnc(-c2ccco2)c(-c2ccco2)n1,-14,60*,42*,-5,12,8,27,2,
CCc1noc(C)c1C(=O)N1CCN(S(=O)(=O)c2c(C)cc(C)cc2C)CC1,35,5,57*,7,1,4,39,5,
CCOC(=O)C1CCCN(C(=O)c2cccc(S(=O)(=O)N(C)c3c(C)n(C)n(-c4ccccc4)c3=O)c2)C1 (stereo not drawn),26,6,49*,0,2,5,33,7,
COC(=O)[C@]12CCCCC=C1N(Cc1ccco1)C(=O)[C@H](CC(=O)N1CCOCC1)C2,nt,8,nt,nt,nt,nt,nt,nt,
O=C1[C@H]2[C@@H](c3ccccc3)N[C@]3(CCCN(CC4CCCCC4)C3=O)[C@H]2C(=O)N1Cc1ccccc1,nt,1,nt,nt,nt,nt,nt,nt,
C[C@H](CO)N1C[C@H](C)[C@@H](CN(C)Cc2ccc(Oc3ccccc3)cc2)Oc2c(NC(=O)C3CC3)cccc2C1=O,16,11,43*,5,-2,-5,22,-4,
COc1ccc(OC)c2c1C(=O)C(Cl)=C(Cl)C2=O,-197,-405,1,7,-4,3,nt,nt,
COC(CNC(=O)c1ccc2c3c(onc13)-c1ccccc1C2=O)OC,-229,102*,73*,25,23,45,57*,10,Fluor interf inh=>100
CCN(CC(=O)NCc1cccs1)C(=O)CCCOc1ccc(C(C)(C)C)cc1,10,0,42*,6,0,1,34,11,
COc1ccc(-c2cc(-c3ccc(F)cc3)nc(N3CCN(C)CC3)n2)cc1,22,-138,65*,-12,-10,-21,6,9,
Cc1cccc(C)c1C(O)c1ncc(-c2cccc(C(F)(F)F)c2)[nH]1 (stereo not drawn),nt,4,nt,nt,nt,nt,nt,nt,
Cc1coc2c1C(=O)C(=O)c1c-2ccc2c1CCCC2(C)C,-81,61*,77*,7,-4,45,59*,10,Fluor interf inh=>100
Cc1ccc(S(=O)(=O)Nc2cc(C)c(O)c(S(=O)(=O)c3ccc(C)cc3)c2)cc1,6,16,2,4,0,5,nt,nt,
CCOc1ccc(OCCSc2ccc(S(=O)(=O)N3CCN(C)CC3)cn2)cc1,37,17,55*,-7,-16,-17,18,5,
COCCNC(=O)C1(C)CCCN(C(=O)c2cc(F)ccc2C)C1 (stereo not drawn),nt,6,nt,nt,nt,nt,nt,nt,
CC1=[N+](C)c2ccc3ccccc3c2C1(C)C,-43,-392,42*,-4,-2,29,16,1,
Cc1ccc(/C=C/C(=O)c2ccccc2O)cc1,5,12,10,17,45,6,nt,nt,
O=C(C[n+]1cccc(C(=O)N/N=C/c2ccc(Br)cc2)c1)c1ccccc1,-2,5,50*,-3,-9,-8,15,1,
COc1ccc(-c2cn3c(C)c(C(=O)N4CCCc5ccccc54)sc3n2)cc1,12,24,23,-5,2,-4,nt,nt,
c1cnc2c(-c3ccc4nccn4c3)cccc2c1,nt,-49,nt,nt,nt,nt,nt,nt,
Cc1noc(C)c1Cn1c(C)c(C(=O)NCc2ccc3c(c2)OCCO3)sc1=O,nt,-4,nt,nt,nt,nt,nt,nt,
SMILES,UBC13 inh,SENP8 block-1,Apaf-1 inh,SENP7 inh,SENP8 block-2,SENP6 block,Apaf-1 inh conf2,Rh110 interf inh,others
CC(OC(=O)[C@@H](NS(=O)(=O)c1ccccc1)C(C)C)C(=O)c1c(N)n(C)c(=O)n(C)c1=O (stereo partly drawn),nt,4,nt,nt,nt,nt,nt,nt,
CN(Cc1ccc(Cl)c(Cl)c1)C(c1cc2ccccc2o1)c1nnnn1C(C)(C)C (stereo not drawn),nt,3,nt,nt,nt,nt,nt,nt,
COc1ccccc1-c1sc2ccccc2c1-c1ccc(OCCN2CCCCC2)cc1,nt,-113,62*,7,nt,nt,10,10,
CSc1ccc(OC2(C)CCN(Cc3ccc(OC(C)C)cc3)C2)cc1 (stereo not drawn),nt,19,nt,nt,nt,nt,nt,nt,
CCOC(=O)C1=CCC(c2ccccc2)N(S(=O)(=O)c2ccc(C)cc2)[C@H]1CC (stereo partly drawn),nt,21,nt,nt,nt,nt,nt,nt,
O=S(=O)(Nc1nc2ccccc2[nH]1)c1ccccc1,32,29,-6,-7,-4,7,nt,nt,
O=C(COC(=O)/C=C/c1ccccc1)Nc1cccnc1Cl,2,11,9,1,-14,-17,nt,nt,
COc1ccc(CCN2C(=O)c3[nH]nc(-c4ccccc4O)c3C2c2cccc(Cl)c2)cc1 (stereo not drawn),-7,23,41*,-6,-17,-14,10,13,
N#Cc1ccc(C23CC4(C2)[C@H](CN(Cc2ccc(-c5ccccc5)cc2)[C@@H]4c2ccccc2)C3c2ccc(C(F)(F)F)cc2)cc1 (stereo partly drawn),0,nt,45*,-11,-8,-10,5,8,
COC(=O)c1cc(C)nc2c1C(=O)C(=O)C=C2N1CCOCC1,-202,111*,99*,93*,98*,90*,100*,4,Fluor interf inh=>100
O=C1Cc2cc(O)ccc2O1,nt,-3,nt,nt,nt,nt,nt,nt,
O=C1Cc2cc(S(=O)(=O)N3CCNCC3)ccc2N1,-4,3,40*,4,8,12,10,6,
N#Cc1nc(-c2ccco2)oc1N1CCc2ccccc2C1,3,-290,52*,-12,-12,-32,25,21,
CCOC1=C2[C@H](c3ccccc3F)N(S(=O)(=O)c3ccc(C)cc3)C[C@H]2n2c(=O)n(-c3ccccc3)c(=O)n2C1,nt,4,nt,nt,nt,nt,nt,nt,
Cc1ccc(S(=O)(=O)NCc2ccccc2)cc1C(=O)N1CCN(c2ccccc2)CC1,27,-8,58*,2,-3,-11,40,8,
COc1ccc(OC)c(C2CC(=O)N3CN(c4ccccc4)CSC3=C2C#N)c1 (stereo not drawn),-9,-7,14,11,4,13,nt,nt,
FC(F)(F)Oc1ccccc1C(c1nnnn1Cc1ccccc1)N1CCN(C/C=C/c2ccccc2)CC1 (stereo not drawn),nt,18,nt,nt,nt,nt,nt,nt,
CC(C)Cc1ccc(-c2cc3nc(NCCCn4ccnc4)ccn3n2)cc1,nt,i,nt,nt,nt,nt,nt,nt,

# Assay outcomes deposited in PubChem by Sanford-Burnham Center for Chemical Genomics.
